Here are results for 98 molecules from ChEMBL document CHEMBL4513216, “Probing the Open Global Health Chemical Diversity Library for Multistage-Active Starting Points for Next-Generation Antimalarials” (ACS Infect Dis, 2020).

A short description of the data set: Toxicity liver stage against HepG2, at 10uM. The format is cell-based. The arrangement: test concentration 10 uM, cell line HepG2-A16-CD81EGFP. Particulars: human, HepG2-A16-CD81EGFP cells; read-out: INHIBITION
The method in brief:
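Uninfected HepG2-A16-CD81EGFP cells, 3 × 10^3 per well, 1536-well, plated on prespotted compound at 10 μM final, parasite-free screening media added to match infected plates; puromycin 10 μM positive, DMSO 0.5% negative; run in parallel with 48 h PbLuc assay at 37 °C, 5% CO2; viability by CellTiter-Glo luminescence, normalized to controls.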

Structures are written as SMILES.

As to `O=C1[C@@H]2CCN(CC3CC3)C[C@@H]2OCCN1c1cccnc1`, the cytotoxicity at 10 µM is 8.1%.

`CC(Nc1cccc(CN2CCOC2=O)c1)C(=O)N1CCNC1=O` (stereo not drawn): the cytotoxicity at 10 µM is -1.63%.

As to `c1cnnc(-c2noc(CCN3CCCO3)n2)c1`, the cytotoxicity at 10 µM was -3.61%.

For the molecule `Cc1nn(-c2ncccn2)c2c1C(c1cnn(C)c1C)SCC(=O)N2` (stereo not drawn), the cytotoxicity at 10 µM was -46.4%.

Take `Cc1ccc(CN(CCCn2ccnc2)Cc2cnc(N(C)C)nc2)s1`: the cytotoxicity at 10 µM is -12.6%.

As for `O=C(c1ccoc1)N1CCCC1C1CCN(Cc2ccccc2)CC1` (stereo not drawn), the cytotoxicity at 10 µM was -10.6%.

With `O=C(O)c1cccnc1CN1CCCCC1CCc1cccc(O)c1` (stereo not drawn), the cytotoxicity at 10 µM is -1.84%.

For the molecule `COCCN(Cc1ccc(F)cc1Cl)C(=O)c1cc[n+]([O-])cc1`, the cytotoxicity at 10 µM came out at 4.75%.

For the molecule `O=C1C[C@@H]2CC[C@H](CN1)N2c1cc(-c2ccccc2F)nc2ccnn12`, the cytotoxicity at 10 µM is 20.4%.

For `CNC(=O)NC(=O)CN1CCN(c2ccc(C(=O)OC)cc2)CC1C` (stereo not drawn), the cytotoxicity at 10 µM is -1.98%.

For `Cn1ccc(C(=O)N2CCCN(CCCc3ccccc3)CC2)cc1=O`, the cytotoxicity at 10 µM is -0.942%.

As to `CCCN1CC(C(=O)Nc2ccccn2)CC1=O` (stereo not drawn), the cytotoxicity at 10 µM is -16.4%.

For the molecule `COc1c(C)cnc(CN2CCn3c(nnc3C(C)C)C2)c1C`, the cytotoxicity at 10 µM amounted to 5.56%.

Consider `O=C1CC2(CCN(Cc3ccc4cccc(O)c4n3)CC2)CN1`, for which the cytotoxicity at 10 µM was -15.3%.

For `Cn1ccnc1CN1CCO[C@H]2C(CNC(=O)c3ccco3)CC[C@@H]21` (stereo partly drawn), the cytotoxicity at 10 µM amounted to 3.62%.

Regarding `CC(=O)c1cccc(S(=O)(=O)N2CCC(c3noc(C)n3)CC2)c1`, the cytotoxicity at 10 µM worked out at 7.85%.

Take `COc1ccc(Br)cc1CCC(=O)N1CCCC(O)C1` (stereo not drawn): the cytotoxicity at 10 µM worked out at 5.66%.

In the case of `Cc1nc(N2CCCC(N3CCCC3)C2)c2cnn(C)c2n1` (stereo not drawn), the cytotoxicity at 10 µM was -4.07%.

Take `CN(C)C(=O)CCC(=O)NCc1cccnc1-n1cnc2ccccc21`: the cytotoxicity at 10 µM was -3.97%.

With `CC(C)CCn1[nH]c(CNc2ccccc2)nc1=O`, the cytotoxicity at 10 µM is 1.62%.

Consider `COCCN1CCCC(c2nccnc2-c2cccc(Cl)c2)C1` (stereo not drawn), for which the cytotoxicity at 10 µM is 3.99%.

In the case of `CCC(NC(=O)c1cc(CC(C)C)nn1C)c1cc(C)ccn1` (stereo not drawn), the cytotoxicity at 10 µM was -138%.

On to `CNc1cncc(C2CCCN2c2cc(C)ncn2)n1` (stereo not drawn), for which the cytotoxicity at 10 µM was -23.3%.

For the molecule `Cn1cc(-c2nc(CN3CCN(c4nccs4)CC3)cs2)cn1`, the cytotoxicity at 10 µM is -7.45%.

Regarding `Cc1nc(C)n(CC2CCCN(CC(=O)N3CCCC3)C2)n1` (stereo not drawn), the cytotoxicity at 10 µM was -8.31%.

As to `CCCOCCN1CCC2(CC1)CC(=O)N(Cc1cc(F)cc(F)c1)C2`, the cytotoxicity at 10 µM was 2.71%.

Regarding `CN(C)CCN1CCCC12CCN(C(=O)c1cccnc1)CC2`, the cytotoxicity at 10 µM stood at 4.68%.

Regarding `O=C(c1cccnc1)N1CCC2(CCN(C(=O)c3ccco3)CC2)C1`, the cytotoxicity at 10 µM was -91.6%.

In the case of `Cc1ccc(S(=O)(=O)NC(=O)CCc2ccco2)cc1N(C)C`, the cytotoxicity at 10 µM was -0.845%.

On to `CCCn1ccc(C(=O)Nc2ccc3c(c2)C(C)(C)C(=O)N3C)n1`, for which the cytotoxicity at 10 µM stood at 8.44%.

For `O=C(CNCCn1cccn1)NCC1(c2ccccc2)CCCC1`, the cytotoxicity at 10 µM was -5.92%.

On to `CCCc1n[nH]c(C2CN(CCNS(C)(=O)=O)CCO2)n1` (stereo not drawn), for which the cytotoxicity at 10 µM is -0.975%.

As to `CC(C)Oc1ccccc1OCCN1C(=O)CCNC1=O`, the cytotoxicity at 10 µM was -6.67%.

For `O=C(Nc1ccc(F)c(Br)c1)N1CCCC1`, the cytotoxicity at 10 µM turned out to be 2.32%.

Regarding `O=C(C1SCCc2ccccc21)N1CCC(O)CC1` (stereo not drawn), the cytotoxicity at 10 µM stood at 0.0013%.

On to `CCc1ccc(S(=O)(=O)Nc2cnc(N3CCOCC3)nc2)cc1`, for which the cytotoxicity at 10 µM was -7.72%.

For `CCn1nc(C)c2nnn(CC(=O)Nc3c(C)cccc3C)c(=O)c21`, the cytotoxicity at 10 µM was 5.22%.

As to `N#Cc1cccc(CNCCC(=O)N2CCc3sccc3C2)c1`, the cytotoxicity at 10 µM amounted to 1.04%.

`CCC(C(=O)N(C)Cc1cc(-c2ccccc2)n[nH]1)n1cccn1` (stereo not drawn): the cytotoxicity at 10 µM is -7.35%.

As to `Cc1nc(C)c(C(=O)NCCNC(=O)c2ccc(F)cc2F)s1`, the cytotoxicity at 10 µM is -5.55%.

`CCc1cnc(N2CCOC(CCOC)C2)nc1` (stereo not drawn): the cytotoxicity at 10 µM is -3.88%.

With `CN(C)CCCN(C)C1CCN(c2cccc(-c3cscn3)c2)CC1`, the cytotoxicity at 10 µM is -5%.

Regarding `CNC(=O)[C@H]1C[C@@H]2CN(C(=O)c3ccncc3F)C[C@@H]2N1C`, the cytotoxicity at 10 µM was -111%.

As to `Cn1cnn(Cc2ccccc2F)c1=O`, the cytotoxicity at 10 µM is -3.09%.

`CC(O)C1CCN(c2cc(Cl)ccc2C#N)CC1` (stereo not drawn): the cytotoxicity at 10 µM was 4.92%.

For the molecule `CC(C)NC(=O)c1cnc(Sc2nccn2C)c(Cl)c1`, the cytotoxicity at 10 µM was -41.4%.

As to `CCc1nc(NC2CC(=O)N(CC3CCCCC3)C2)ncc1C` (stereo not drawn), the cytotoxicity at 10 µM is -4.55%.

As to `NC(=O)C1CCN(CCc2ccc(NCc3ccoc3)cc2)CC1`, the cytotoxicity at 10 µM is -26.2%.

For the molecule `Cc1cccc(-c2noc(CN3CCOCC3C)n2)c1` (stereo not drawn), the cytotoxicity at 10 µM was -11.9%.

As for `CC(NC(=O)Cn1cccn1)c1ccc2c(c1)OCCCO2` (stereo not drawn), the cytotoxicity at 10 µM was -2.55%.

For `CCC(CN1CCCC1)NC(=O)Cc1c(C)[nH]c2c(C)cc(C)cc12` (stereo not drawn), the cytotoxicity at 10 µM stood at 14.6%.

For the molecule `CC1CCc2sc(C(=O)Nc3cnn(C)c3)cc2C1` (stereo not drawn), the cytotoxicity at 10 µM was determined as 9.48%.

With `CCc1ncc(C(=O)N(CCOC)Cc2ccccc2F)cn1`, the cytotoxicity at 10 µM is 0.728%.

On to `CN(C)C(=O)N1Cc2nnn(C)c2C(COCc2cccnc2)C1` (stereo not drawn), for which the cytotoxicity at 10 µM amounted to 10.8%.

Consider `Cc1nnc(NC(=O)NCc2ccc(N3CCC(C)CC3)nc2)s1`, for which the cytotoxicity at 10 µM is -1.36%.

`COc1ccnc(N2CCN(C(=O)c3cc(C4CC4)[nH]n3)CC2)n1`: the cytotoxicity at 10 µM came out at 6.85%.

On to `Cc1nnc([C@@H]2C[C@H]3CN(C4CCC4)C[C@H]3O2)[nH]1`, for which the cytotoxicity at 10 µM is 8.89%.

On to `COCCCNC(=O)Nc1ccc(OCc2noc(C3CC3)n2)cc1`, for which the cytotoxicity at 10 µM worked out at 7.04%.

For the molecule `CCCOc1ccc2c(c1)OCC(CNC1CCc3ncnn3C1)=C2` (stereo not drawn), the cytotoxicity at 10 µM is -6.63%.

`O=C(Cc1cccs1)N1CC[C@H]2[C@H]1CCN2Cc1cccnc1`: the cytotoxicity at 10 µM came out at 2.41%.

On to `CC(C)Nc1nc2c(c(NC3CC3)n1)CCN(Cc1nccn1C)CC2`, for which the cytotoxicity at 10 µM turned out to be 0.325%.

Regarding `COc1cccc(-c2cc(C3CCCNC3)ccn2)c1` (stereo not drawn), the cytotoxicity at 10 µM was 0.207%.

As for `CC(C)N1CCOC[C@H]1c1nc(-c2ccncc2)c[nH]1`, the cytotoxicity at 10 µM was determined as 6.73%.

As to `Cn1ccc(-c2cc(C(=O)N3CCC(O)CC3)c3ccccn23)n1`, the cytotoxicity at 10 µM was -98.3%.

For the molecule `Cc1ccc(CC(NC(=O)CCS(C)(=O)=O)c2ccccn2)cc1` (stereo not drawn), the cytotoxicity at 10 µM was -11%.

For `Cc1nc(NCc2ccco2)nc2c1COCC21CCNC1` (stereo not drawn), the cytotoxicity at 10 µM turned out to be 10.3%.

For the molecule `O=C(Cn1ncc2c(c1=O)CCCC2)Nc1cccc2[nH]ccc12`, the cytotoxicity at 10 µM was 3.16%.

On to `NC(=O)C1CCN(C(=O)NCc2ccccc2-n2cccn2)C1` (stereo not drawn), for which the cytotoxicity at 10 µM is -18.4%.

Consider `Cc1ccccc1Cc1nc(CSc2nnc(N)n2C)no1`, for which the cytotoxicity at 10 µM came out at 5.26%.

Consider `Cn1cc([C@@H]2CN(S(=O)(=O)c3cccnc3)C[C@H]2N)c2ccncc21`, for which the cytotoxicity at 10 µM is -0.57%.

With `N#Cc1c(Cl)nsc1NCC1(c2ccccc2)CCC1`, the cytotoxicity at 10 µM was found to be 26.7%.

With `Cn1cc(CN2CCCN(CCCc3ccccc3)CC2)cn1`, the cytotoxicity at 10 µM is -50.8%.

Consider `Cc1cc(CN2CCN(C(=O)NCc3cccs3)CC2)on1`, for which the cytotoxicity at 10 µM was -1.68%.

`CC(C)(N)C(=O)N1CCC(c2nccnc2Oc2cccc(F)c2)CC1`: the cytotoxicity at 10 µM is -13.2%.

With `CNC(=O)[C@@H]1C[C@H]2CN(Cc3csc(C)n3)C[C@H]2N1C(C)C`, the cytotoxicity at 10 µM was 7.08%.

For `c1ccc(CN2CC[C@H]3CO[C@H](CNc4ncccn4)[C@H]3C2)cc1`, the cytotoxicity at 10 µM was -5.87%.

Consider `CCOC(=O)c1cnn(C2CCN(C(=O)CC3C=CCC3)CC2)c1N` (stereo not drawn), for which the cytotoxicity at 10 µM was 7.87%.

`CN(Cc1ccccc1)c1ccc(C(F)(F)F)cn1`: the cytotoxicity at 10 µM was found to be 10.2%.

As to `CN(Cc1ccccc1OC(F)(F)F)C(=O)C1CCCN(C(N)=O)C1` (stereo not drawn), the cytotoxicity at 10 µM was 7.59%.

For `COc1ncc(NCc2csc(-c3ccco3)n2)cc1C(N)=O`, the cytotoxicity at 10 µM was -17.9%.

Turning to `CN1CCC(Cc2cc(Nc3ccccn3)ncn2)CC1`, the cytotoxicity at 10 µM is -23.4%.

Regarding `O=C(C1CCCO1)N1CCC2(CC1)COCCN2CC1CC1` (stereo not drawn), the cytotoxicity at 10 µM amounted to 2.79%.

As for `CC(C)(C)c1nccc(N2CCC(OCCN3CCCCC3)C2)n1` (stereo not drawn), the cytotoxicity at 10 µM was -53.7%.

As for `CCC(Nc1cccc(Oc2ccc(C#N)cc2)c1)C(N)=O` (stereo not drawn), the cytotoxicity at 10 µM was found to be 38%.

With `Cn1ccnc1CN(Cc1cccnc1)CC1CCCO1` (stereo not drawn), the cytotoxicity at 10 µM worked out at 15.2%.

For the molecule `CC(C)n1cc(CN2CCCN(C(=O)c3cccn3C)CC2)cn1`, the cytotoxicity at 10 µM turned out to be 1.51%.

On to `CCc1c(C)[nH]c(C(C)(N)CC)nc1=O` (stereo not drawn), for which the cytotoxicity at 10 µM is -4.04%.

For the molecule `CC(C)(C)n1ncc2c1CCCC2NCc1ccc2c(c1)OCCO2` (stereo not drawn), the cytotoxicity at 10 µM stood at 1.7%.

Regarding `CC1CC(=O)c2cc(C(=O)N3CCN(C)CC3)c(=O)[nH]c2C1` (stereo not drawn), the cytotoxicity at 10 µM was -6.32%.

With `Cn1nccc1CNC(=O)C1CCCCC1`, the cytotoxicity at 10 µM worked out at 7.89%.

For `COc1cccc(C2SCC(=O)Nc3ccsc32)c1` (stereo not drawn), the cytotoxicity at 10 µM worked out at 2.77%.

As to `N#Cc1ccc(NCC(O)c2ccco2)c(C(F)(F)F)c1` (stereo not drawn), the cytotoxicity at 10 µM was -31.7%.

Consider `Cc1nc(N(C)C)nc2c1COCC21CCN(C(=O)NC(C)C)C1` (stereo not drawn), for which the cytotoxicity at 10 µM was -13%.

Turning to `O=C1CCCN1Cc1ncn2c1CN(C(=O)NC1CCCC1)CCC2`, the cytotoxicity at 10 µM is -147%.

Regarding `CC(Cc1ccco1)NS(=O)(=O)N1CCCCCC1` (stereo not drawn), the cytotoxicity at 10 µM amounted to 2.29%.

Turning to `CN(C)c1nccc(N(C)Cc2nc3ccccc3n2C)n1`, the cytotoxicity at 10 µM came out at 0.482%.

As to `O=C1CCCc2nccc(-c3ccccc3)c21`, the cytotoxicity at 10 µM is 3.15%.

For the molecule `CN(C)S(=O)(=O)N1C[C@H]2CCC[C@@]2(COCC2CC2)C1`, the cytotoxicity at 10 µM stood at 6.13%.
